# Reference: ChEMBL document CHEMBL1629645 (Antimicrob Agents Chemother, 2009)
# What was measured:
# [1] = tested on: Staphylococcus aureus; assay: Antibacterial activity against methicillin-resistant Staphylococcus aureus ATCC 43300 by macrodilution method; assay type: functional
# In short: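 Broth macrodilution MIC in Mueller-Hinton broth per CLSI. Inoculum 1 × 10^5 to 5 × 10^5 CFU/ml. Ten twofold drug dilutions, 18 h at 37°C without shaking. MIC is the lowest concentration with no visible growth. Triplicate.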
# [2] = AUC (0 to 24 hrs) in cage fluid of Albino guiena pig at 10 mg/kg, ip; assay type: ADME, organism-based, Cavia porcellus; set-up: time < 24 hr, dose 10 mg/kg, route intraperitoneal; settings: guinea pig
# [3] = Tmax in cage fluid of Albino guiena pig at 10 mg/kg, ip; assay type: ADME, organism-based, Cavia porcellus; set-up: dose 10 mg/kg, route intraperitoneal; settings: guinea pig
# [4] = tested on: Staphylococcus aureus; assay: Antibacterial activity against methicillin-resistant Staphylococcus aureus ATCC 43300 during logarithmic growth phase by macrodilution method; assay type: functional
# [5] = Half life in cage fluid of Albino guiena pig at 10 mg/kg, ip; assay type: ADME, organism-based, Cavia porcellus; set-up: dose 10 mg/kg, route intraperitoneal; settings: guinea pig, in vivo
# [6] = tested on: Staphylococcus aureus; assay: Antibacterial activity against methicillin-resistant Staphylococcus aureus ATCC 43300 during stationary growth phase by macrodilution method; assay type: functional
# [7] = Cmin in cage fluid of Albino guiena pig at 10 mg/kg, ip after 12 hrs; assay type: ADME, organism-based, Cavia porcellus; set-up: dose 10 mg/kg, route intraperitoneal; settings: guinea pig, read-out: Cmin
# [8] = Cmax in cage fluid of Albino guiena pig at 10 mg/kg, ip after 12 hrs; assay type: ADME, organism-based, Cavia porcellus, Interstitial fluid; set-up: dose 10 mg/kg, route intraperitoneal; settings: guinea pig
smiles,measurement,setting,value
C[C@H]1COc2c(N3CCN(C)CC3)c(F)cc3c(=O)c(C(=O)O)cn1c23.C[C@H]1COc2c(N3CCN(C)CC3)c(F)cc3c(=O)c(C(=O)O)cn1c23.O [LEVOFLOXACIN],MIC,[1],0.16 µg/mL
same,AUC(0-t) at 24 h,[2],6100 ng·h/mL
same,Tmax,[3],2.5 h
same,MBC,[4],0.63 µg/mL
same,t1/2,[5],4.2 h
same,MBC,[6],> 20 µg/mL
same,concentration at 12 h,[7],300 ng/mL
same,Cmax,[8],1500 ng/mL
